Experimental data from ChEMBL document CHEMBL4414663, “Pyrazole-4-Carboxamide (YW2065): A Therapeutic Candidate for Colorectal Cancer via Dual Activities of Wnt/β-Catenin Signaling Inhibition and AMP-Activated Protein Kinase (AMPK) Activation” (J Med Chem, 2019).
Calls of active or inactive are those of the source. The rule behind the calls is not given here.

Legend:
[1] = target: Serine/threonine-protein kinase PAK 3 (Homo sapiens) (UniProt O75914); test: Inhibition of PAK3 (unknown origin) at 1000 nM relative to control
Summary of the method: (§1)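 Single-concentration screen at 1000 nM against a 273-kinase panel, reported as percent inhibition.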

HEK293 = test: Induction of Axin-1 protein expression in recombinant human Wnt-3a-induced Wnt-HEK293 cells at 1 uM by fluorescence microscopy; type: functional, cell-based
Summary of the method: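 HEK293 cells treated at 1 µM, stained with anti-Axin-1 antibody and DAPI, imaged by fluorescence microscopy.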

[2] = target: T1, AMP-activated protein kinase, AMPK (Homo sapiens) (UniProt P54646+O43741+P54619+Q9UGJ0+Q9Y478+Q13131+Q9UGI9); test: Activation of AMPK in human SW620 cells assessed as increase in ACC phosphorylation incubated for 24 hrs by Western blot analysis; type: cell-based
Summary of the method: (§2)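 SW620 cells in RPMI 1640 with 10% FBS, treated over a concentration range. Lysed in RIPA with protease inhibitors, 20 µL of 2 mg/mL protein run on 7.5% SDS-PAGE, transferred to nitrocellulose, blocked in 5% BSA. Rabbit primaries (Axin-1, ACC, pACC, AMPK, pAMPK at 1:1,000; β-actin 1:2,000) overnight at 4 °C, HRP secondary 1:8000 for 2 h, ECL.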

SW-620 [3] = test: Induction of apoptosis in human SW620 cells incubated for 48 hrs by AAD-7 and FITC-annexin-V staining based flow cytometry; type: functional, cell-based
Summary of the method: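 Cells treated with a range of concentrations or DMSO for 48 h. Stained with FITC annexin V/7-AAD and analysed by flow cytometry.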

[4] = target: MAP kinase-activated protein kinase 3 (Homo sapiens) (UniProt Q16644); test: Inhibition of MAPKAPK3 (unknown origin) at 1000 nM relative to control; summary of the method: as §1
[5] = AUC (0 to infinity) in C57BL/6J mouse at 5 mg/kg, po by UPLC-MS analysis; type: ADME, organism-based; set-up: dose 5 mg/kg, time infinity, route oral; settings: in vivo
Summary of the method: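 Male C57BL/6J mice, 2-3 months, 23-26 g. Single 5 mg/kg dose in 5% Kolliphor in saline, given iv (n=3) or by oral gavage (n=5). Tail-vein blood taken at 0.25, 0.5, 1, 4, 8 and 12 h and spun to plasma. Plasma analysed by LC-MS/MS on a triple quadrupole with a C18 column. Parameters from non-compartmental analysis.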

[6] = Inhibition of Wnt/beta-Catenin signaling in human SW480 cells incubated for 24 hrs by TCF/LEF dual-luciferase reporter assay; type: cell-based; settings: SW480, 24 h
Summary of the method: (§3)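 SW480 or SW620 cells seeded at 200,000/well and transiently transfected 24 h later with TOPflash firefly luciferase plus pRLTK-Renilla using lipofectamine 2000. After 16 h the medium was replaced with compound at a range of concentrations, three replicates each. Dual firefly/Renilla luciferase read 24 h later.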

SW-620 [7] = test: Antitumor activity against human SW620 cells xenografted in nude mouse assessed as reduction in tumor weight at 50 mg/kg, ip QD for 32 consecutive days; type: functional, organism-based
Summary of the method: (§4)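 Six-week-old nude mice injected subcutaneously with 2×10^6 SW620 cells. Randomised at mean tumor volume 100–200 mm³ (n=6/group). Given 10 or 50 mg/kg ip daily for 32 consecutive days; vehicle 10% DMSO, 10% Kolliphor, 80% saline. Tumor volume measured every other day. Tumors weighed after euthanasia at day 32. t test against vehicle.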

Mus musculus = test: Inhibition of Wnt/beta-Catenin signaling in nude mouse xenografted with human SW620 cells assessed as reduction in S100A4 mRNA expression at 50 mg/kg, ip QD for 32 consecutive days by RT-PCR analysis; type: organism-based; settings: in vivo
Summary of the method: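 Six-week-old nude mice implanted subcutaneously in the right flank with 2×10^6 SW620 cells. Randomized at mean tumor volume 100–200 mm³, n = 6/group. Dosed IP once daily for 32 days at 10 or 50 mg/kg, or vehicle (10% DMSO, 10% Kolliphor, 80% saline). Tumors collected at day 32; Axin-2, MMP-7 and S100A4 expression measured by RT-PCR.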

SW480 = test: Inhibition of colony formation in human SW480 cells incubated for 14 days by crystal violet staining based assay; type: functional, cell-based
Summary of the method: (§5)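 SW480, SW620 or HT29 cells seeded at 300/well in 3 mL medium in 6-well plates with a concentration series of compound. After 14 days, fixed in 4% formaldehyde and stained with 0.5% crystal violet in 25% aqueous MeOH; colonies photographed.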

[8] = Toxicity in C57BL/6 mouse assessed as effect on body weight at 100 mg/kg/day, ip for 21 days; type: organism-based; settings: in vivo, 504 h
Homo sapiens = species on record: Homo sapiens; test: Inhibition of Wnt/beta-Catenin signaling in human SW620 cells assessed as reduction in beta-catenin protein level at 1 to 30 uM by Western blot analysis; type: cell-based
Summary of the method: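 SW620 cells treated with a dose range of compound and lysed in RIPA buffer with protease inhibitor. Protein at 2 mg/mL, denatured at 98 °C for 5 min, run on 7.5% SDS-PAGE and transferred to nitrocellulose. Blocked in 5% BSA; rabbit anti-β-catenin (1:2,000) overnight at 4 °C with β-actin as loading control. HRP secondary (1:8000), 2 h; ECL detection.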

SW-620 [9] = test: Antitumor activity against human SW620 cells xenografted in nude mouse assessed as reduction in tumor weight at 10 mg/kg, ip QD for 32 consecutive days; type: functional, organism-based; summary of the method: as §4
[10] = target: T1, AMP-activated protein kinase, AMPK (Homo sapiens); test: Activation of AMPK in human SW620 cells assessed as increase in AMPK phosphorylation incubated for 24 hrs by Western blot analysis; type: cell-based; summary of the method: as §2
HT-29 = test: Inhibition of colony formation in human HT-29 cells incubated for 14 days by crystal violet staining based assay; type: functional, cell-based; summary of the method: as §5
[11] = target: Proto-oncogene tyrosine-protein kinase Src (Homo sapiens) (UniProt P12931); test: Inhibition of SRC (unknown origin) at 1000 nM relative to control; summary of the method: as §1
[12] = Toxicity in C57BL/6 mouse assessed as effect on total protein level at 100 mg/kg/day, ip for 21 days; type: organism-based; settings: in vivo, 504 h
SW-620 [13] = test: Induction of apoptosis in human SW620 cells assessed as early apoptotic cells level at 1 uM incubated for 48 hrs by AAD-7 and FITC-annexin-V staining based flow cytometry (reference value: 18.6%); type: functional
[14] = Inhibition of Wnt/beta-Catenin signaling in human SW620 cells incubated for 24 hrs by TCF/LEF dual-luciferase reporter assay; type: cell-based; settings: SW-620, 24 h; summary of the method: as §3
SW-620 [15] = test: Antitumor activity against human SW620 cells xenografted in nude mouse assessed as reduction in tumor volume at 50 mg/kg, ip QD for 32 consecutive days relative to control; type: functional; set-up: scale not given: the % may be the effect or the level left; summary of the method: as §4
[16] = target: Maternal embryonic leucine zipper kinase (Homo sapiens) (UniProt Q14680); test: Inhibition of MELK (unknown origin) at 1000 nM relative to control; summary of the method: as §1
SW-620 [17] = test: Induction of apoptosis in human SW620 cells assessed as early apoptotic cells level at 3 uM incubated for 48 hrs by AAD-7 and FITC-annexin-V staining based flow cytometry (reference value: 18.6%); type: functional

Proto-oncogene tyrosine-protein kinase Src (Homo sapiens), sequence (P12931 2-536 limits assumed): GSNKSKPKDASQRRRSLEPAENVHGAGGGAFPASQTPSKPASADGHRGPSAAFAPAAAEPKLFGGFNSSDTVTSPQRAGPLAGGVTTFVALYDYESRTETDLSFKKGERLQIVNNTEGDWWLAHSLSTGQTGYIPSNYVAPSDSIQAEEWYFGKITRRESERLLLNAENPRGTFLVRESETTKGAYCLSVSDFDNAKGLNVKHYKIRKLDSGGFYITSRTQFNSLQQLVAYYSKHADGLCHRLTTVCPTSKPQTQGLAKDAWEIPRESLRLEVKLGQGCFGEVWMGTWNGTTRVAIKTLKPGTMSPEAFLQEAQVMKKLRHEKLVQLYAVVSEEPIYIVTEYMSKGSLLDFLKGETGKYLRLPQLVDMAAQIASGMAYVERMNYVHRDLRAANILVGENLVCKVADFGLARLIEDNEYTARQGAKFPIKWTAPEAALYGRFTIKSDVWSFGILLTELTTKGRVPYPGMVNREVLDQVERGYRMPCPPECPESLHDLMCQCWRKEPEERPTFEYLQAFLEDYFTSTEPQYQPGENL
Maternal embryonic leucine zipper kinase (Homo sapiens), sequence (Q14680 whole entry, looked up): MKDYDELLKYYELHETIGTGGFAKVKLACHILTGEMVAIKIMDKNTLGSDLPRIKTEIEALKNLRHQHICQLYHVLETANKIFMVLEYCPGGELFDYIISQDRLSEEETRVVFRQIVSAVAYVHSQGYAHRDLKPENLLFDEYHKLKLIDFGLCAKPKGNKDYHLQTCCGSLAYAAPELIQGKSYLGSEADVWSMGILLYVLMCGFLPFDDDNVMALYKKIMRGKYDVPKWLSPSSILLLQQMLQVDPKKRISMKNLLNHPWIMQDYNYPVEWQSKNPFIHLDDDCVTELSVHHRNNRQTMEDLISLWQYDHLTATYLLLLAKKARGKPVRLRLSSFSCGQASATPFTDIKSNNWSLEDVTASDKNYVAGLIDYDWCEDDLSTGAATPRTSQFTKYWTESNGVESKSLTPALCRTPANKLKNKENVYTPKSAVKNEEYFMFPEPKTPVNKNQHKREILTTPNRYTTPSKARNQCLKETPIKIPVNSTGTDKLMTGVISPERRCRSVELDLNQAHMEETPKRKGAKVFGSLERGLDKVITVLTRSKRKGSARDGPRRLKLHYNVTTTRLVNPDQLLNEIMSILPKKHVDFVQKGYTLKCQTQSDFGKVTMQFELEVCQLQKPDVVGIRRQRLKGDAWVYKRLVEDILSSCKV
Serine/threonine-protein kinase PAK 3 (Homo sapiens), sequence (O75914 whole entry, looked up): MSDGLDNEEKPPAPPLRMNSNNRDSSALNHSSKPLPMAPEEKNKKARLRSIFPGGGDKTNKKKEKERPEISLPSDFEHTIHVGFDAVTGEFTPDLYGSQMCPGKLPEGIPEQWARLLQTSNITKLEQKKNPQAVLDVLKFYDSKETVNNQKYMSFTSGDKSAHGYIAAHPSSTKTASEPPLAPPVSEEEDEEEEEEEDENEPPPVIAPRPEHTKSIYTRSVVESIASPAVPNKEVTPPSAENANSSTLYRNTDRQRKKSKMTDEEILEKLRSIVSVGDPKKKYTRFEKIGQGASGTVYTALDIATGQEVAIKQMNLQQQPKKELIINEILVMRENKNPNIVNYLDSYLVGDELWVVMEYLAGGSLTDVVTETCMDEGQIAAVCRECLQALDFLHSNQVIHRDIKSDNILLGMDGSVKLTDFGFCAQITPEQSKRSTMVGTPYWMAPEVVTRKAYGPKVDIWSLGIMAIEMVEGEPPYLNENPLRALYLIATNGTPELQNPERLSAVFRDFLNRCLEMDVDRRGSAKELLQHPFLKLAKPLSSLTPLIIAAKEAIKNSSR
MAP kinase-activated protein kinase 3 (Homo sapiens), sequence (Q16644 whole entry, looked up): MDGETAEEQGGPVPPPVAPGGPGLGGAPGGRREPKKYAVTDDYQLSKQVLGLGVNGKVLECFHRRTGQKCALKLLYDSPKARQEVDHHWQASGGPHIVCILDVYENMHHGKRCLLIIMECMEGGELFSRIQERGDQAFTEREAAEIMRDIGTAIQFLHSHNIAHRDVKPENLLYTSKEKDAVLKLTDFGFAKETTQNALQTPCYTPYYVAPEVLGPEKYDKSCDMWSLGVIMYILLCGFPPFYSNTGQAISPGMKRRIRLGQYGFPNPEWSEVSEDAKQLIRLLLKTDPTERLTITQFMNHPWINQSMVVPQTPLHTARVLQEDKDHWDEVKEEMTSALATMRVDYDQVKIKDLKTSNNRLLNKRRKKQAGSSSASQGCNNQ

inhibition [1]: Active | Activity [2]: Dose-dependent effect | inhibition [4]: Active | AUC(0-inf) [5]: 13.2 µg·h/mL | IC50 [6]: 1.15 nM | inhibition (INH) (Mus musculus): Active | Activity [10]: Dose-dependent effect | inhibition [11]: Active | IC50 [14]: 0.194 nM | inhibition [16]: Active
SMILES: Cc1c(C(=O)Nc2ccc3ccccc3n2)cnn1-c1ccccc1Br
Activity (HEK293): Active | Activity (SW-620 [3]): Dose-dependent effect | Activity (SW-620 [7]): Active | inhibition (SW480): Dose-dependent effect | Activity [8]: Non-Toxic | inhibition (Homo sapiens): Active | Activity (SW-620 [9]): Active | inhibition (HT-29): Dose-dependent effect | Activity [12]: Non-Toxic | Activity (SW-620 [13]): 23.4% | Activity (SW-620 [15]): 49% | Activity (SW-620 [17]): 35.7%
